IMP-1 inh: blocks Pseudomonas aeruginosa IMP-1 metallo-beta-lactamase; hit rate 0.45% among 290,000; purified IMP-1, nitrocefin hydrolysis, epi-absorbance fluorescence; inhibition, % at 5.6 µM; AID 1556;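 active means inhibition above the mean plus 3 SD of all compounds in the same screening run, cut at about 4.5% in these data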;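 further: 0% = IMP-1 with DMSO and 100% = DMSO wells lacking enzyme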
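System – purified recombinant IMP-1 beta-lactamase · Input – IMP-1 dispensed at 0.2 nM · Timing – 15 min preincubation plus 25 min reaction at 25 °C · Signal – Epi-absorbance fluorescence, 480 nm excitation, 530 nm emission · Measure – percent IMP-1 inhibition derived from blank-referenced optical density · Controls – Enzyme-plus-DMSO low control, enzyme-free DMSO high control · Replication – singlicate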
VIM-2 inh: inhibitors of Pseudomonas aeruginosa VIM-2 metallo-beta-lactamase. purified VIM-2, nitrocefin hydrolysis, epi-absorbance fluorescence. inhibition, % at 5.6 µM. hit rate 0.89% among 290,000. AID 1527;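 active means inhibition above the mean of all tested compounds plus 3 SD, cutoff set per screening run, cut at about 7.5% in these data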;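 further: red hydrolysis product quenches plate fluorescence so inhibitors raise well fluorescence; 0% = enzyme with DMSO and 100% = DMSO without enzyme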
MEKK3 PB1 HTS: raises or lowers MEK5 binding to the human MEKK3 PB1 domain | Q99759 | binding response (% of control), % at 10 µM | bead-based flow cytometry, Alexa488-MEK5 binding to MEKK3; actives lie on both sides; 0 = blocked by unlabeled MEK5, 100 = vehicle | hit rate 1.4% among 290,000;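 active means binding response more than 3 SD above or below the average of its plate-row segment, actives on both sides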;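 further: Alexa488 bead fluorescence after subtracting the streptavidin-only scavenger bead signal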
Target sequence (Q99759 whole entry, looked up, the tested form may be a part): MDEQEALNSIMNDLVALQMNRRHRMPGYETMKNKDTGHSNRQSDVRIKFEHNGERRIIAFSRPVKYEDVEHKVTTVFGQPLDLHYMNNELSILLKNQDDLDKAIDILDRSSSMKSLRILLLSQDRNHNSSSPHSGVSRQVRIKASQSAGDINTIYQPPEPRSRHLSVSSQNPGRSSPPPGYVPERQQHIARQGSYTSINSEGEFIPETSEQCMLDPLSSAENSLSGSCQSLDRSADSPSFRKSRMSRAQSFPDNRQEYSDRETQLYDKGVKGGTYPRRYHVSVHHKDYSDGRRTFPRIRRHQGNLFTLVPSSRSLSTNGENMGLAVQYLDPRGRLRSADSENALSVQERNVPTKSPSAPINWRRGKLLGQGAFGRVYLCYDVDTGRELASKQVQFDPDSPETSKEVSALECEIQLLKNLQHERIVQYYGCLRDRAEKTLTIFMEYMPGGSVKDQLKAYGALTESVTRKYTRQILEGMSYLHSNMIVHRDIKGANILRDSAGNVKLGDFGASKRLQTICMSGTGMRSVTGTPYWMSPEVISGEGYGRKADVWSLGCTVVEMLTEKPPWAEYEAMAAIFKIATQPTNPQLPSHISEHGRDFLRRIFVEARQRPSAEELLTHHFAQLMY
MEKK2 WT-MEK5: raises or lowers MEK5 binding to wildtype human MEKK2 PB1 domain. binding response (% of control), % at 10 µM. bead flow cytometry, Alexa488-MEK5 binding to MEKK2 WT; actives lie on both sides. hit rate 1.1% among 290,000. Q9Y2U5; in the data active means binding response below about 67% or above about 130%
MEKK2 mut-MEK5: signal of MEK5 binding to mutant human MEKK2 PB1 domain; bead flow cytometry, Alexa488-MEK5 binding to MEKK2 mutant; percent response, % at 10 µM; hit rate 0.35% among 290,000; AID 1530; in the data active means percent response above about 24%, passing the limit was not always enough
MEKK2wt confirm: raises or lowers MEK5 binding to wildtype human MEKK2, retest; bead flow cytometry, Alexa488-MEK5 binding to MEKK2 WT; actives lie on both sides; hit rate 2.4% among 5,900; binding response (% of control), % at 10 µM; shares compounds with MEKK3 PB1 HTS; in the data active means binding response below about 16% or above about 210%; inactive means in between
MEKK2mut confirm: signal of MEK5 binding to mutant human MEKK2, retest. shares compounds with MEKK3 PB1 HTS. bead flow cytometry, Alexa488-MEK5 binding to MEKK2 mutant. percent response, % at 10 µM. hit rate 2% among 5,900; in the data active means percent response mostly above about 71%, no sharp cut-off; inactive means mostly below about 38%;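 further: higher means compound restores mutant binding toward wildtype level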
MEKK3 confirm: MEKK3-MEK5 PB1 inhibition, single concentration confirmation; shares compounds with MEKK3 PB1 HTS; AID 1894; bead flow cytometry, Alexa488-MEK5 binding to MEKK3; stronger effect = lower value; hit rate 1.8% among 5,900; binding response (% of control), % at 10 µM;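 active means binding response below 72% of control, or above a set upper limit, though filed actives all read lower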;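 further: 100% = DMSO only wells and 0% = binding blocked by excess unlabeled MEK5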
Starred values were filed as active, the others as inactive; . = no result shown; [ ] = another dose, or the depositor's remark. Compounds with a hit are over-represented: about 3.4% of the library has one in this group of screens.

SMILES	IMP-1 inh	VIM-2 inh	MEKK3 PB1 HTS	MEKK2 WT-MEK5	MEKK2 mut-MEK5	MEKK2wt confirm	MEKK2mut confirm	MEKK3 confirm
COc1cc(S(=O)(=O)NC2CCCCC2C)ccc1-n1cnnn1 (configuration not stated)	-4	-4	97	87	-10	.	.	.
Cc1cc(C)nc(-n2ncc3c2CC(c2ccccc2C)CC3=O)n1 (configuration not stated)	2	0	137*	103	0	103	0	102
Cn1c(=O)c2c(ncn2CC(=O)N2CCN(C(=O)c3ccco3)CC2)n(C)c1=O	-3	-3	85	50*[inhibitor]	-9	107	8	109
Cc1ccc(C(=O)CSc2ccc(-c3ccncc3)nn2)cc1	-1	2	97	97	-6	.	.	.
COc1ccc(N2CCN(C(=O)CSc3nnc(-c4cc5ccccc5cc4O)n3C)CC2)cc1	3	0	102	97	1	.	.	.
CCOC(=O)C(NCc1ccco1)(NC(=O)c1ccccc1)C(F)(F)F (configuration not stated)	-6	-3	133*	130	5	108	4	106
CSc1ccc(/C=N/N2CCN(Cc3ccc(Cl)cc3)CC2)cc1	-2	-3	3.0*[inhibitor]	4.0*[inhibitor]	-46	105	-1	103
O=C(CNC(=O)c1cccc(Cl)c1)Nc1ccc(F)c(F)c1F	-1	-1	108	105	2	.	.	.
CCCCCC(O)CCc1n[nH]c(=S)n1-c1ccccc1 (configuration not stated)	-2	4	102	107	5	.	.	.
COc1ccc(NC(=O)CC2C(=O)N(c3ccc(Cl)cc3)C(=S)N2CCc2ccncc2)cc1 (configuration not stated)	-2	-1	107	108	6	.	.	.
COc1cc(/C=C/C(=O)O)ccc1O	.	.	104	103	3	.	.	.
CN(CC(=O)NCc1cccs1)S(=O)(=O)c1cccc2nsnc12	-2	-2	2.0*[inhibitor]	3.0*[inhibitor]	-21	107	7	103
Cn1c(CC(=O)Nc2ccc(F)cc2)c(Sc2ccccc2)c2ccccc21	-3	0	104	122	54*	117	5	103
O=C(COc1cccc2cccnc12)Nc1ccccc1	-4	-4	116	107	1	.	.	.
Fc1ccc(CSc2ccc(-c3ccc4c(c3)OCO4)nn2)cc1	-2	-1	135*	105	0	105	7	104
Cc1oc2cc(O)ccc2c(=O)c1-c1ccccc1	-2	0	108	101	-2	.	.	.
CN(C)CCCN(C(=O)c1ccc(S(=O)(=O)N2CCOCC2)cc1)c1nc2ccc(F)cc2s1	1	1	92	106	-1	.	.	.
COc1ccc(S(=O)(=O)N2N=C(c3ccc(NS(C)(=O)=O)cc3)CC2c2ccco2)cc1 (configuration not stated)	-3	-2	101	84	4	.	.	.
Cc1c(C(N)=O)sc(N)c1C(=O)OC(C)C	-2	-2	122*	118	8	103	0	106
CCOc1ccc(C(C)=O)cc1N1C(=O)C2C3C=CC(O3)C2C1=O (configuration not stated)	-3	-2	92	94	-6	.	.	.
CC(C)OCCCN1CN(S(=O)(=O)c2ccccc2)c2nc3ccccc3nc21	-3	-2	6.0*[inhibitor]	11*[inhibitor]	-66	107	2	104
COc1ccc(Nc2nc(-c3cccs3)nc3ccccc23)c(OC)c1	-1	1	103	110	-1	.	.	.
C#CCOCCOCCOCCNc1nc(N2CCN(C(=O)[C@H](CCCCN)n3cc([C@@H](N)CC(C)C)nn3)CC2)nc(N2CCN(C(=O)[C@H](CCCCN)n3cc([C@@H](N)CC(C)C)nn3)CC2)n1	-3	-1	96	136*	23	125	12	98
O=C1COc2ccc(C(=O)CSc3ccccc3C(=O)O)cc2N1	0	0	81	81	-22	.	.	.
O=C(Nc1cccc(C(F)(F)F)c1)c1ccc2nc(-c3ccco3)c(-c3ccco3)nc2c1	-4	-3	99	82	2	.	.	.
SMILES	IMP-1 inh	VIM-2 inh	MEKK3 PB1 HTS	MEKK2 WT-MEK5	MEKK2 mut-MEK5	MEKK2wt confirm	MEKK2mut confirm	MEKK3 confirm
COC(=O)N1C(=O)[C@@](c2ccccc2)(C(C)C)N1C(=O)OC	-4	-2	94	83	-13	.	.	.
CCNc1ccc(C(=O)N/N=C/c2c(C)nn(-c3ccccc3)c2N2CCCC2)cc1[N+](=O)[O-]	-4	-2	138*	107	1	101	0	102
CC/C(=C(\c1ccc(O)cc1)c1ccc(OCCN(C)C)cc1)c1ccccc1	0	-2	78	180*	43	182	39	102
Cn1c(/C(C#N)=C(\O)CN2CCN(Cc3ccccc3)CC2)nc2ccccc21	-2	-2	104	105	1	.	.	.
CN1CCN(C2=Cc3ccccc3Sc3cc(F)c(F)cc32)CC1	1	-1	107	123	10	.	.	.
CN1CCN(C2=Cc3ccccc3Sc3cc(F)c(Cl)cc32)CC1	-2	1	99	134*	10	163	30	103
CSc1sc(C(=O)O)c(C)c1C(C)=O	-2	2	106	103	4	.	.	.
O=C(CN1CCCC1)NCC12CC3CC(CC(C3)C1)C2	-1	-1	82*[inhibitor]	91	-5	101	3	103
Cc1nc2ccccc2c2oc(C(=O)N3CCC(N4CCCCC4)CC3)cc12	0	60*	112	138*	26*	144	42	97
Cc1ccc(NC(=O)CSc2nc3nc(C)cc(C)c3c(=O)[nH]2)cc1	-4	-2	0.0*[inhibitor]	-1.0*[inhibitor]	-42	108	5	107
Cc1ccc(O)c(CNc2nccs2)c1	-1	-1	101	100	4	.	.	.
COC(=O)Cn1c(=NC(=O)c2ccc(Cl)s2)sc2cc(F)ccc21	-4	-3	134*	102	0	99	-1	98
Cc1ccccc1NC(=S)NCc1ccc2c(c1)cc(C)n2C	43*	-5	74*[inhibitor]	61*[inhibitor]	-2	109	7	105
O=c1[nH]cc(I)cc1I	-1	-1	37*[inhibitor]	38*[inhibitor]	-27	101	4	102
COc1cccc(C2=CC(c3cccc(OC)c3OC)n3nnnc3N2)c1 (configuration not stated)	-4	-2	80*[inhibitor]	87	-12	96	0	104
